Test results as given in ChEMBL document CHEMBL3414544, “PAINS in the assay: chemical mechanisms of assay interference and promiscuous enzymatic inhibition observed during a sulfhydryl-scavenging HTS” (J Med Chem, 2015).
Calls of active or inactive are those of the source. Unless noted, no cut-off for these calls is given here.

Assays:
[1] = molecular target: T1, Histone acetyltransferase RTT109 (Saccharomyces cerevisiae (strain ATCC 204508 / S288c) (Baker's yeast)) (UniProt Q07794); assay: Inhibition of Vps75-stimulated recombinant Saccharomyces cerevisiae histone acetyltransferase Rtt109 assessed as H3K56 acetylated product at […] after 45 mins by Slot bolt inhibiton assay
T1 sequence (whole entry): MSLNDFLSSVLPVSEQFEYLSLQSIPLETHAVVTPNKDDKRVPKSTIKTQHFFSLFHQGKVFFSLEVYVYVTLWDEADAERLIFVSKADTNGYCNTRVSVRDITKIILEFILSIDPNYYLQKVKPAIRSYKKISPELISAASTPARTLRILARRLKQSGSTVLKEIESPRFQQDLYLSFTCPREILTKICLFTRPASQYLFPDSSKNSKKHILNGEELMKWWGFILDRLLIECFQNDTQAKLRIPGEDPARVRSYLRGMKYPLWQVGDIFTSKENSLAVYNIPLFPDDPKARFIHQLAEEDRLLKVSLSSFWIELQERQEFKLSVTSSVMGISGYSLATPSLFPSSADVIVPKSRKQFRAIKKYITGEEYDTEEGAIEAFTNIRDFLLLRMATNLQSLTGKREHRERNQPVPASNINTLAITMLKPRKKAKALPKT

[2] = molecular target: T1, Histone acetyltransferase RTT109 (Saccharomyces cerevisiae (strain ATCC 204508 / S288c) (Baker's yeast)); assay: Inhibition of Vps75-stimulated recombinant Saccharomyces cerevisiae histone acetyltransferase Rtt109 assessed as H3K27 acetylated product at […] after 45 mins by Slot bolt inhibiton assay
[3] = molecular target: Histone acetyltransferase GCN5 (Saccharomyces cerevisiae S288c, UniProt Q03330); assay: Inhibition of yeast histone acetyltransferase Gcn5-Ada2-Ada3 complex using tetramer and [3H]-acetyl-CoA assessed as acetate incorporation after 30 mins by liquid scintillation counting; conditions: read-out: IC50
[4] = molecular target: T2, Histone acetyltransferase RTT109 (Saccharomyces cerevisiae (strain ATCC 204508 / S288c) (Baker's yeast), UniProt Q07794); assay: Inhibition of Vps75-stimulated recombinant Saccharomyces cerevisiae histone acetyltransferase Rtt109 using [3H]-acetyl-CoA assessed as acetate incorporation after 30 mins by liquid scintillation counting; conditions: read-out: IC50
T2 sequence (Q07794 whole entry): T1 sequence (whole entry)

[5] = molecular target: T3, Histone acetyltransferase p300 (Homo sapiens, UniProt Q09472); assay: Inhibition of recombinant histone acetyltransferase p300 (unknown origin) using dH3-H4 tetramer and [3H]-acetyl-CoA assessed as acetate incorporation after 5 mins by liquid scintillation counting in presence of 1 mM DTT
[6] = Chemical stability of the compound in HTS buffer assessed as GSH adduct formation by UPLC-MS analysis; assay type: physicochemical
How it was run: (§1)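 Compound (typically 0.5 mM final) incubated in HTS buffer (pH 8.0) for 5, 15 or 30 min, then reduced glutathione added (2 equiv per 1 equiv compound); aliquots analysed by UPLC–MS (BEH C18 column, ELS and 254 nm traces) 5 min after GSH addition, and the same sample re-analysed 15 min later. HTS-like conditions but 5% DMSO, no detergent.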

[7] = molecular target: T4, Lupus La protein (Homo sapiens) (UniProt P05455); assay: Induction of thiol reactivity with La protein (unknown origin) using […] assessed as protein reactivity by ALARM NMR in presence of 20 mM DTT
T4 sequence (whole entry): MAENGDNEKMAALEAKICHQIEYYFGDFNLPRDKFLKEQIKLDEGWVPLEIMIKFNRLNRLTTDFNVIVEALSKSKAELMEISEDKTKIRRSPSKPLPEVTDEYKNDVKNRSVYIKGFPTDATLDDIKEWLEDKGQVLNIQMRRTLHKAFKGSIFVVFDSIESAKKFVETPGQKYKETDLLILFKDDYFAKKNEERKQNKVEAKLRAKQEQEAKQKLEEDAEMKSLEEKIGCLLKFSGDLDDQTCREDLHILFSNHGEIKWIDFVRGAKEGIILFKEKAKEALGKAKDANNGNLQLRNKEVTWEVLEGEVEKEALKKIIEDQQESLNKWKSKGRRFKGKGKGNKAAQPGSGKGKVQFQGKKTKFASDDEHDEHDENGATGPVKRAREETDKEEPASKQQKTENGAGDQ
How it was run: (§2)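 ALARM NMR with recombinant La antigen expressed in E. coli Rosetta, 15N-labelled and 13C-labelled at Leu/Ile δ-methyl and Val γ-methyl groups; protein pre-reduced with 20 mM DTT then dialysed DTT-free under N2.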

[8] = Fluorescence quenching in HTS buffer with 20 uM 7-diethylamino-3-(4'-maleimidyl-phenyl)-4-methylcoumarin assessed as fluorescence signal reduction at 10 uM after 10 mins; assay type: physicochemical
[9] = Fluorescence quenching in HTS buffer assessed as fluorescence signal reduction at 10 uM after 10 mins; assay type: physicochemical
[10] = molecular target: T3, Histone acetyltransferase p300; assay: Inhibition of recombinant histone acetyltransferase p300 (unknown origin) using dH3-H4 tetramer and [3H]-acetyl-CoA assessed as acetate incorporation […] by liquid scintillation counting; conditions: read-out: IC50
[11] = molecular target: T4, Lupus La protein (Homo sapiens); assay: Induction of thiol reactivity with La protein (unknown origin) using […] assessed as protein reactivity by ALARM NMR; how it was run: as §2
[12] = molecular target: T2, Histone acetyltransferase RTT109; assay: Inhibition of Vps75-stimulated recombinant Saccharomyces cerevisiae histone acetyltransferase Rtt109 using Asf1-dH3-H4 as substrate assessed as coenzyme A production after 45 mins by CPM based HTS assay
How it was run: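 Recombinant Rtt109–Vps75 at 50 nM, with Asf1–dH3–H4 as substrate and acetyl-CoA as acetyl donor. Buffer contained freshly prepared 0.01% Triton X-100. The CoA product was detected by fluorescence of its CPM adduct. Plates had Z′ ≥0.5. IC50 came from a four-parameter variable-slope fit.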

[13] = molecular target: Histone acetyltransferase GCN5 (Saccharomyces cerevisiae S288c) (UniProt Q03330); assay: Inhibition of yeast histone acetyltransferase Gcn5-Ada2-Ada3 complex using tetramer and [3H]-acetyl-CoA assessed as acetate incorporation […] by liquid scintillation counting in presence of 1 mM DTT
[14] = Fluorescence quenching assessed as fluorescence signal reduction at 10 uM after 10 mins; assay type: physicochemical
How it was run: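 CPM (20 μM final) and CoA (5 μM final) reacted to completion in assay buffer (stable plateau, usually ~5 min); adduct solution added to wells preplated with compound; shaken 5 min, equilibrated 5 min at room temperature; fluorescence intensity read as percent signal reduction versus DMSO controls. Flagged as quencher at >20% signal reduction at 10 μM final compound.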

[15] = molecular target: T1, Histone acetyltransferase RTT109 (Saccharomyces cerevisiae (strain ATCC 204508 / S288c) (Baker's yeast)); assay: Inhibition of Vps75-stimulated recombinant Saccharomyces cerevisiae histone acetyltransferase Rtt109 using [3H]-acetyl-CoA assessed as acetate incorporation […] by liquid scintillation counting in presence of 1 mM DTT
[16] = Fluorescence quenching in HTS buffer with […] CoA assessed as fluorescence signal reduction at 10 uM after 10 mins; assay type: physicochemical
[17] = Chemical stability of the compound in HTS buffer assessed as GSH adduct formation measured as retention time after 5 mins by UPLC-MS analysis; assay type: physicochemical; how it was run: as §1
[18] = Chemical stability of the compound in HTS buffer assessed as GSH adduct formation measured as retention time after 15 mins by UPLC-MS analysis; assay type: physicochemical; conditions: 0.25 h; how it was run: as §1

T3 sequence (Q09472 whole entry): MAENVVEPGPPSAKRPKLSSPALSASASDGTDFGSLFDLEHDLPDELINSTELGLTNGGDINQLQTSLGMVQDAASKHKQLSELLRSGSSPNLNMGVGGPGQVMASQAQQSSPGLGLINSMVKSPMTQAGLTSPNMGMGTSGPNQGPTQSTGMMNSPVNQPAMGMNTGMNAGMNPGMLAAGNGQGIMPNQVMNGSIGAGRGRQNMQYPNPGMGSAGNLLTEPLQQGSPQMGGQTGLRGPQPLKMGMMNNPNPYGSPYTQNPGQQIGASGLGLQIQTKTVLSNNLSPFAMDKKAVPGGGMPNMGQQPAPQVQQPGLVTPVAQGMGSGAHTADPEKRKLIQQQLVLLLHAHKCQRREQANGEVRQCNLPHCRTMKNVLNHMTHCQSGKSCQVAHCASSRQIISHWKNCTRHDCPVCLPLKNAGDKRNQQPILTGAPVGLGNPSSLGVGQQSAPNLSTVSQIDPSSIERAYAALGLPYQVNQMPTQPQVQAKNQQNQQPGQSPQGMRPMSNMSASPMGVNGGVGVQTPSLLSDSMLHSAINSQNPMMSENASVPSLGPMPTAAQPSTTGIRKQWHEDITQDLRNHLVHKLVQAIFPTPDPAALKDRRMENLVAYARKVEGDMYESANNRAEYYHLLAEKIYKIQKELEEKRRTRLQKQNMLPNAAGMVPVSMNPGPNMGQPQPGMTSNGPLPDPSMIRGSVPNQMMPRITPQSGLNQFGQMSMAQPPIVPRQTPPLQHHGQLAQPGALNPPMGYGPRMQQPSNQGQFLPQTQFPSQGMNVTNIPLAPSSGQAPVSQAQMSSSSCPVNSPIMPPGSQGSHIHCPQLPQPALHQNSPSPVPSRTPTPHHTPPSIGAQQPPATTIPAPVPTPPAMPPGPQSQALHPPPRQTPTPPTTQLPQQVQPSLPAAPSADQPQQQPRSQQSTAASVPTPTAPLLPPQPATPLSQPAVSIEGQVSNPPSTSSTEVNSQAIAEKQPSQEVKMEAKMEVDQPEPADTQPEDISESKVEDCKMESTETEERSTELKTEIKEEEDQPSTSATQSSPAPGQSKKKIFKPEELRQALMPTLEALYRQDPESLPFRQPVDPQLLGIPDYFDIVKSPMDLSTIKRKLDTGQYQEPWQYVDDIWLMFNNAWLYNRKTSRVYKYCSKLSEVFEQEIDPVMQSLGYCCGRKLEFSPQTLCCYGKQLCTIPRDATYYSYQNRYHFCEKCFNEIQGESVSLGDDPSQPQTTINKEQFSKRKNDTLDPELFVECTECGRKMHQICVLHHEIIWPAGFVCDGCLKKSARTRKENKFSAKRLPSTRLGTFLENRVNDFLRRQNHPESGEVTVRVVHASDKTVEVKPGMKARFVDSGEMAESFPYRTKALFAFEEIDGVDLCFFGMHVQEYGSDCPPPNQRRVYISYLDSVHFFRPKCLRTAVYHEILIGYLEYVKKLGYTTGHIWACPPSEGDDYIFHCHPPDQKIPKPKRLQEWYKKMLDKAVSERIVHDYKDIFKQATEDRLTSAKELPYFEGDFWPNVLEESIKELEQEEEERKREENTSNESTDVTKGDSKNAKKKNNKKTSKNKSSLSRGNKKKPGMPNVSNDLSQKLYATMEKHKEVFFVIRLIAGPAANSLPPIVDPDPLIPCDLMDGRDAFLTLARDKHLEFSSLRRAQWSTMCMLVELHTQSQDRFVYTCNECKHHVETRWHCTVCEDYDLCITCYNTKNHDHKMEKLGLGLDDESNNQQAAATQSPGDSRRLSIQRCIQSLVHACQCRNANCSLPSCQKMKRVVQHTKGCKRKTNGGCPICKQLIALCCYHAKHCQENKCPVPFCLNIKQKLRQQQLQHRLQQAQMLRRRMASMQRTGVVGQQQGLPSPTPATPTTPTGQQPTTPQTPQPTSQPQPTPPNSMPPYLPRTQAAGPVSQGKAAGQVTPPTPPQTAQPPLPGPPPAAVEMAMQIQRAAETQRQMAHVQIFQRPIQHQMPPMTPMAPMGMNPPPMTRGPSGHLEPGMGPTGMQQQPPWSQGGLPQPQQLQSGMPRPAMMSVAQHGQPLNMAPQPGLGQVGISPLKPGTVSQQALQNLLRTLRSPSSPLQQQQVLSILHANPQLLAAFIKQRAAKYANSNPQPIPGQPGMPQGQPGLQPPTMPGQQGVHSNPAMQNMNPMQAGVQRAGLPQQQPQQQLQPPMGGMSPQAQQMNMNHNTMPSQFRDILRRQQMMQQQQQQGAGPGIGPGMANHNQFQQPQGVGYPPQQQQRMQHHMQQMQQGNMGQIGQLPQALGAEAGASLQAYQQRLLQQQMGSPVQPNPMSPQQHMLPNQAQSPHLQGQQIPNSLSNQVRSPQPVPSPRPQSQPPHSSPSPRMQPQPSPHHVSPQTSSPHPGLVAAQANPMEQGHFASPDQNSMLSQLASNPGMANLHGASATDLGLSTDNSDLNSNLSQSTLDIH
Sequence of Histone acetyltransferase GCN5 (Q03330 whole entry): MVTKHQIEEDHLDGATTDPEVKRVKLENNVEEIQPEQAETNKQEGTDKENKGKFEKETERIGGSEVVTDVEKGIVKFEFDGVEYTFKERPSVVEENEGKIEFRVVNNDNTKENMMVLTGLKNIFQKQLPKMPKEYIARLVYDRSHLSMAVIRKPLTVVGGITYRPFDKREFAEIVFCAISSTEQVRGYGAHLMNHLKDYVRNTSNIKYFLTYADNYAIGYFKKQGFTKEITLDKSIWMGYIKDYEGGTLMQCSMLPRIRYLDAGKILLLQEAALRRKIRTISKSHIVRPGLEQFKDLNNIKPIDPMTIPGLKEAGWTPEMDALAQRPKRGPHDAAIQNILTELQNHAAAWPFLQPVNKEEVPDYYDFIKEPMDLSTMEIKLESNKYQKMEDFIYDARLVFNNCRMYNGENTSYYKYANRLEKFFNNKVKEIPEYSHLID
Sequence of Histone acetyltransferase GCN5 (Saccharomyces cerevisiae S288c) (Q03330 whole entry): as above

SMILES | Activity [1] | Activity [2] | IC50 [3] | IC50 [4] | Activity [5] | Stability [6] | Activity [7] | Activity [8] | Activity [9] | IC50 [10] | Activity [11] | IC50 ([12]; read-out: IC50) | Activity [13] | Activity [14] | Activity [15] | Activity [16] | Retention_time [17] | Retention_time [18] | IC50 [12]
O=[N+]([O-])c1cc(Br)c2nsnc2c1Sc1ncnc2[nH]cnc12 | Active | Active | 4.6 µM | 3.9 µM | Active | Unstable | inactive | Not Active | Not Active | 2.2 µM | Active | 2.8 µM | Active | Not Active | Active | Not Active | – | – | –
O=C(O)CCSc1cc(NS(=O)(=O)c2ccc(Br)cc2)c2ccccc2c1O | – | – | 0.65 µM | 0.52 µM | Active | – | inactive | Active | Not Active | 1 µM | Active | – | Active | Not Active | – | Not Active | 3.67 min | 3.28 min | Not Active
O=C1CC(Sc2nnc(-c3ccccc3O)o2)C(=O)N1c1ccc(Br)cc1 (stereo unspecified) | Active | Active | 27 µM | 3.9 µM | Active | Unstable | inactive | Not Active | Not Active | 3.7 µM | Active | 15 µM | Active | Not Active | Active | Not Active | – | – | –
O=S(=O)(Nc1cc(Sc2nnnn2-c2ccccc2)c(O)c2ccccc12)c1ccccc1 | Active | Active | – | – | Active | – | – | Not Active | Not Active | 3.1 µM | – | – | Active | Not Active | Active | Not Active | 3.4 min | 3.28 min | –
Cc1ccc(N2C(=O)CC(Sc3nncn3-c3ccccc3)C2=O)cc1 (stereo unspecified) | Active | Active | 27 µM | 8.6 µM | Active | – | – | Not Active | Not Active | 9.8 µM | – | 11 µM | Active | Not Active | Active | Not Active | – | – | –
O=[N+]([O-])c1c(Sc2nnnn2-c2ccccc2)cc(Cl)c2nonc12 | Active | Active | 1.6 µM | 0.77 µM | Active | – | – | Not Active | Not Active | 1.1 µM | – | 2.3 µM | Active | Not Active | Active | Not Active | – | – | –
O=S(=O)(Nc1cc(Sc2ncn[nH]2)c(O)c2ccccc12)c1ccc2ccccc2c1 | Active | Active | – | – | Active | – | inactive | – | – | – | Active | – | Active | – | Active | – | – | – | –
CNc1nc(-c2ccccc2)[n+](-c2ccccc2)s1.[Cl-] | Active | Active | 7.5 µM | – | Active | Unstable | inactive | Not Active | Not Active | 1.9 µM | Active | – | Active | Not Active | Active | Not Active | – | – | –
O=S(=O)(Nc1cc(Sc2nc[nH]n2)c(O)c2ccccc12)c1ccc2ccccc2c1 | – | – | 2.5 µM | – | – | – | – | Not Active | Not Active | 0.51 µM | – | – | – | Not Active | – | Not Active | 3.69 min | 3.28 min | –
O=C(O)CSc1cc(NS(=O)(=O)c2ccc(C(=O)O)cc2)c2ccccc2c1O | – | – | 1.3 µM | 0.15 µM | Active | – | – | Active | Not Active | 0.66 µM | – | – | Active | Not Active | – | Not Active | 3.27 min | 3.28 min | Not Active
O=S(=O)(Nc1cc(Cl)c(O)c2ccccc12)c1ccc(Br)cc1 | Active | Active | 1.2 µM | 1.6 µM | Active | – | – | Not Active | Not Active | 1.8 µM | – | 2.5 µM | Active | Not Active | Active | Not Active | 3.65 min | 3.28 min | –
O=C(O)c1ccc(-n2nnnc2SC2=CS(=O)(=O)c3ccccc32)cc1 | Active | Active | 11 µM | 15 µM | Active | Unstable | inactive | Not Active | Not Active | 7.5 µM | Active | 8.8 µM | Active | Not Active | Active | Not Active | – | – | –
